# The source made the active and inactive calls. The rule behind the calls is not given here.
# What was measured:
# [1] = target: hERG (KCNH2) (Homo sapiens, UniProt Q12809); assay: Inhibition of human ERG expressed in CHO cells at 10 uM at holding potential of -80 mV by patch clamp method; assay type: cell-based; conditions: CHO cells expressing human ERG
# [2] = Partition coefficient, logD between 1-octanol and pH 7.4 aqueous buffer by chromatographic analysis; assay type: physicochemical; conditions: 1-octanol/pH 7.4 aqueous buffer
# Procedure, shortened: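 LogD between 1-octanol and aqueous buffer at pH 7.4 was determined by a chromatographic procedure adapted from a published method.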
# [3] = target: T1, Glucose-dependent insulinotropic receptor (Homo sapiens, UniProt Q8TDV5); assay: Agonist activity at human GPR119 expressed in CHO cells co-expressing cyclic AMP response element-luciferase reporter gene incubated for 2 hrs by steady-glo luciferase assay; assay type: functional, cell-based
# T1 sequence (Q8TDV5 whole entry): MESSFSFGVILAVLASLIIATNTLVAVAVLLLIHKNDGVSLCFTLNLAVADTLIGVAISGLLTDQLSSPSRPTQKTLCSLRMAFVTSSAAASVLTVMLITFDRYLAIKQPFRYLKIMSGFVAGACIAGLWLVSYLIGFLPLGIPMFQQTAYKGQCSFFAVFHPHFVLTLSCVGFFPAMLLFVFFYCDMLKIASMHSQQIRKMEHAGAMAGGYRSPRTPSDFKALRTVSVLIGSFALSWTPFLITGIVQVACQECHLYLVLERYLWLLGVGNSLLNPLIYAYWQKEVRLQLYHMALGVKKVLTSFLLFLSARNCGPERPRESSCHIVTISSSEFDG
# Procedure, shortened: (§1)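 CHO cells stably expressing human or rat GPR119 were seeded at 10,000 cells/well in MEMα with 10% FBS and Geneticin and grown overnight at 37 °C. After one wash, cells were exposed to compounds at various concentrations in MEMα/20 mM HEPES/0.1% BSA for 2 h. cAMP-driven luciferase was read with Steady-Glo and normalized to vehicle and reference wells. EC50 is the mean, n = 2.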
# [4] = Aqueous solubility of the compound at pH 6.8 by HPLC analysis; assay type: physicochemical; conditions: buffer
# Procedure, shortened: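 DMSO stock solutions were added in small volumes to aqueous buffer at pH 6.8 and incubated. Precipitate was removed by filtration, and the filtrate was quantified by HPLC.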
# [5] = Hepatic clearance in rat liver microsomes measured up to 30 mins by LC/MS/MS analysis; assay type: ADME, Microsome; conditions: read-out: CLH
# Procedure, shortened: (§2)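 Human or rat liver microsomes (0.2 mg/mL protein) were incubated with 1 μM compound in 50 mM potassium phosphate, pH 7.4. The reaction was started with an NADPH-generating system and stopped with acetonitrile at 15 and 30 min. Parent compound was quantified by LC/MS/MS, and CLint (μL/min/mg) was taken from the slope of the concentration–time plot.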
# [6] = Hepatic clearance in human liver microsomes measured up to 30 mins by LC/MS/MS analysis; assay type: ADME, Microsome; conditions: read-out: CLH; procedure, shortened: as §2
# [7] = target: T2, Glucose-dependent insulinotropic receptor (Rattus norvegicus, UniProt Q7TQN8); assay: Agonist activity at rat GPR119 in golden hamster HIT-T15 cells assessed as induction of glucose-induced insulin secretion after 2 hrs by A1phaLISA; assay type: functional, cell-based
# T2 sequence (Q7TQN8 whole entry): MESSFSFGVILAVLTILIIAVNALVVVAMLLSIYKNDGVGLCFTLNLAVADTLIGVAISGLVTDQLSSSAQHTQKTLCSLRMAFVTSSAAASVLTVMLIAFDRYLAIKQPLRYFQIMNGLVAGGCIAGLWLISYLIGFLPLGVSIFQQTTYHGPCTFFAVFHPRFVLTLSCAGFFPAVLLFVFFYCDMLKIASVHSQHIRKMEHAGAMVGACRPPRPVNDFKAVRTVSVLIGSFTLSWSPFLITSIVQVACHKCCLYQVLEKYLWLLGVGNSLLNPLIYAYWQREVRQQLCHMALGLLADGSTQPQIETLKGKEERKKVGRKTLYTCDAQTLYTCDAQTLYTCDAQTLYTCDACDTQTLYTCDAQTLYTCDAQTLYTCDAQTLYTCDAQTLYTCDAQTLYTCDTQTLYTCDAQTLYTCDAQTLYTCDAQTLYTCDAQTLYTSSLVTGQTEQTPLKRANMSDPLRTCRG
# Procedure, shortened: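 Hamster HIT-T15 beta cells were seeded at 5 × 10^4 cells/well and pre-incubated 2 h in KRBH with 0.2% BSA. They were then incubated 2 h at 37 °C with compound in KRBH containing 0.2% fatty-acid-free BSA and 10 mmol/L glucose. Secreted insulin was quantified by AlphaLISA. EC50 from n = 2.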
# [8] = Clearance in rat at 0.1 mg/kg, iv administered as cassette dose by LC/MS/MS analysis; assay type: ADME, organism-based; conditions: in vivo
# Procedure, shortened: (§3)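 Intravenous cassette dosing at 0.1 mg/kg in rats (the methods text says non-fasted mice). Plasma was obtained from blood samples, deproteinized, centrifuged, and analysed by LC/MS/MS.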
# [9] = Intrinsic clearance in human liver microsomes; assay type: ADME, Microsome; conditions: read-out: CLH; procedure, shortened: as §2
# [10] = target: T2, Glucose-dependent insulinotropic receptor; assay: Agonist activity at rat GPR119 expressed in CHO cells co-expressing cyclic AMP response element-luciferase reporter gene incubated for 2 hrs by steady-glo luciferase assay; assay type: functional, cell-based; procedure, shortened: as §1
# [11] = AUC in […] at 1 mg/kg, po administered as cassette dose by LC/MS/MS analysis; assay type: ADME, organism-based, Rattus norvegicus; parameters: dose 1 mg/kg; conditions: in vivo
# [12] = Volume of distribution at steady state in rat at 0.1 mg/kg, iv administered as cassette dose by LC/MS/MS analysis; assay type: ADME, organism-based; conditions: in vivo; procedure, shortened: as §3
# [13] = system: Rattus norvegicus; assay: Antidiabetic activity in orally dosed NSTZ1.5 rat assessed as reduction in insulin level administered 60 mins prior to glucose challenge and measured up to 60 mins by OGTT; assay type: functional, organism-based; conditions: dose 0.3-3 mg/kg
# [14] = Oral bioavailability in […] at 1 mg/kg administered as cassette dose by LC/MS/MS analysis; assay type: ADME, organism-based, Rattus norvegicus; conditions: in vivo
# [15] = Mean residence time in rat at 1 mg/kg, po administered as cassette dose by LC/MS/MS analysis; assay type: ADME, organism-based; conditions: in vivo
# Procedure, shortened: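 Rat cassette PK. Oral dose 1 mg/kg in 0.5% methylcellulose aqueous solution. The methods text says non-fasted mice. Blood was collected after dosing, and plasma was deproteinized and centrifuged. Compound in the supernatant was measured by LC/MS/MS.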
# [16] = target: T2, Glucose-dependent insulinotropic receptor; assay: Agonist activity at rat GPR119 in GLUTag cells assessed as induction of GLP-1 secretion after 2 hrs by ELISA; assay type: functional, cell-based
# Procedure, shortened: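 Murine GLUTag L cells were seeded at 1 × 10^4 cells/well on poly-L-lysine and moved overnight to low-glucose DMEM. After a Hank's wash, cells were incubated 2 h at 37 °C with compound in KRBH containing 0.2% fatty-acid-free BSA and 10 mmol/L glucose. Active GLP-1 in the supernatant was measured by ELISA. EC50 from n = 2.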
# [17] = system: Rattus norvegicus; assay: Antidiabetic activity in NSTZ1.5 rat assessed as reduction in plasma glucose level at 0.3 to 3 mg/kg, po administered 60 mins prior to glucose challenge and measured up to 60 mins by OGTT; assay type: functional, organism-based; conditions: dose 0.3-3 mg/kg
# Chain of hERG (KCNH2) (Q12809 whole entry): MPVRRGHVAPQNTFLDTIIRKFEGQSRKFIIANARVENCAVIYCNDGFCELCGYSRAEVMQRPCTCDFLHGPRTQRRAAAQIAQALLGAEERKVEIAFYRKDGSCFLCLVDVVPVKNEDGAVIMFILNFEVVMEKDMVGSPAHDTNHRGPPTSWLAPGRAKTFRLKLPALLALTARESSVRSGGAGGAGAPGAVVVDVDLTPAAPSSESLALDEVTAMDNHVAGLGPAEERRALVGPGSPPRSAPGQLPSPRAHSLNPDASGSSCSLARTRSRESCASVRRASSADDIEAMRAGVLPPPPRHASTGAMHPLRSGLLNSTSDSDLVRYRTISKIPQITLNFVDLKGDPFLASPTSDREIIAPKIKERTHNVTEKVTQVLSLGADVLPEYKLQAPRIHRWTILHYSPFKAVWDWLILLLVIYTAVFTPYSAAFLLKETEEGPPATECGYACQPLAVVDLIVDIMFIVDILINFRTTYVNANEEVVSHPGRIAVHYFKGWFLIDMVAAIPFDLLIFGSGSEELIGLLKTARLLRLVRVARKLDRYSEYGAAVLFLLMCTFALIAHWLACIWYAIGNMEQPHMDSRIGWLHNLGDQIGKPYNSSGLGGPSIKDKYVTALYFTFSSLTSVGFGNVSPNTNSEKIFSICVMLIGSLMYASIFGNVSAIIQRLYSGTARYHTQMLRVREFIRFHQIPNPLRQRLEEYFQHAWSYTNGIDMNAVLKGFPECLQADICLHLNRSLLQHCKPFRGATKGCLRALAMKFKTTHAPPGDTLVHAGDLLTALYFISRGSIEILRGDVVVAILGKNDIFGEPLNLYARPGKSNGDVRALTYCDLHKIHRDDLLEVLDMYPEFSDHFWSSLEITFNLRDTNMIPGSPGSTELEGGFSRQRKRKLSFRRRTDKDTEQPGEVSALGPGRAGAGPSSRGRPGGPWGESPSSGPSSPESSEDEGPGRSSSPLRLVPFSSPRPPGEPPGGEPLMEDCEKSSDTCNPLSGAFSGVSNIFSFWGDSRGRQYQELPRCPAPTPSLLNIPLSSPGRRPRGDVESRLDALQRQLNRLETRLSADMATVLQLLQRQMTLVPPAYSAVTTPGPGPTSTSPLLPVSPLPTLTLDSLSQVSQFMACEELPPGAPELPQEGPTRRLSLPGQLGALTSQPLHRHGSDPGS
logD [2],EC50 [3],SMILES,inhibition at 10 µM [1],other results
2.7,300 nM,CC(C)(C)OC(=O)N1CCC(Nc2cc(N3CCc4cc(S(C)(=O)=O)ccc43)ncn2)CC1,80%,
,270 nM,CC(C)(C)OC(=O)N1CCC(N(c2cc(O[C@H]3CC[C@H](S(C)(=O)=O)CC3)ncn2)C(F)(F)F)CC1,,
4.1,51 nM,CC(C)(C)OC(=O)N1CCC(N(CC2CC2)c2cc(N3CCc4cc(S(C)(=O)=O)ccc43)ncn2)CC1,100%,
4.1,2.5 nM,CC(C)(C)OC(=O)N1CCC(N(c2cc(N3CCc4cc(S(C)(=O)=O)ccc43)ncn2)C(F)(F)F)CC1,13%,
,3.6 nM,CC(C)(C)OC(=O)N1CCC(N(c2cc(OC3CCN(S(C)(=O)=O)CC3)ncn2)C(F)(F)F)CC1,,
,5.4 nM,CS(=O)(=O)N1CCC(Oc2cc(N(C3CCN(c4nc(C5CC5)no4)CC3)C(F)(F)F)ncn2)CC1,,solubility [4]: 15 µg/mL; microsomal CLint [5]: 13 µL/min/mg; microsomal CLint [6]: 31 µL/min/mg
,2.7 nM,CC(C)c1noc(N2CCC(N(c3cc(OC4CCN(S(C)(=O)=O)CC4)ncn3)C(F)(F)F)CC2)n1,,solubility [4]: 29 µg/mL; microsomal CLint [5]: 36 µL/min/mg; microsomal CLint [6]: 108 µL/min/mg
,> 10000 nM,CN(c1cc(N(C2CCN(C(=O)OC(C)(C)C)CC2)C(F)(F)F)ncn1)C1CCN(S(C)(=O)=O)CC1,,
,7100 nM,CC(C)(C)OC(=O)N1CCC(N(c2cc(OC3CN(S(C)(=O)=O)C3)ncn2)C(F)(F)F)CC1,,
3.79,2.9 nM,CC(C)c1noc(N2CCC(N(c3cc(N4CCc5cc(S(C)(=O)=O)ccc54)ncn3)C(F)(F)F)CC2)n1,,solubility [4]: < 0.22 µg/mL
3.5,14 nM,CCN(c1cc(N2CCc3cc(S(C)(=O)=O)ccc32)ncn1)C1CCN(C(=O)OC(C)(C)C)CC1,116%,
,4.6 nM,CC(C)(F)c1noc(N2CCC(N(c3cc(OC4CCN(S(C)(=O)=O)CC4)ncn3)C(F)(F)F)CC2)n1,19%,EC50 [7]: 4.8 nM; clearance [8]: 6.22 mL/min/kg; solubility [4]: 21 µg/mL; microsomal CLint [5]: < 1 µL/min/mg; microsomal CLint [9]: 27 µL/min/mg; EC50 [10]: 24 nM; microsomal CLint [6]: 27 µL/min/mg; AUC [11]: 1540 ng·h/mL; Vdss [12]: 1.27 L/kg; Activity [13]: Dose-Dependent Effect; bioavailability [14]: 57%; MRT [15]: 4.05 h; EC50 [16]: 3.8 nM; Activity [17]: Active
,960 nM,CC(C)(C)OC(=O)N1CCC(N(c2cc(OCC3CN(S(C)(=O)=O)C3)ncn2)C(F)(F)F)CC1,,
3.2,21 nM,CN(c1cc(N2CCc3cc(S(C)(=O)=O)ccc32)ncn1)C1CCN(C(=O)OC(C)(C)C)CC1,85%,
4,18 nM,CCCN(c1cc(N2CCc3cc(S(C)(=O)=O)ccc32)ncn1)C1CCN(C(=O)OC(C)(C)C)CC1,94%,
,,CC(C)c1noc(N2CCC(Oc3cc(N4CCc5cc(N6CCC[C@H](O)C6=O)ccc54)ncn3)CC2)n1,,microsomal CLint [9]: 10 µL/min/mg
,43 nM,CC(C)(C)OC(=O)N1CCC(N(c2cc(NC3CCN(S(C)(=O)=O)CC3)ncn2)C(F)(F)F)CC1,,
3.4,29 nM,COCCN(c1cc(N2CCc3cc(S(C)(=O)=O)ccc32)ncn1)C1CCN(C(=O)OC(C)(C)C)CC1,120%,

# Source: ChEMBL document CHEMBL4811273, “Discovery of a novel series of GPR119 agonists: Design, synthesis, and biological evaluation of N-(Piperidin-4-yl)-N-(trifluoromethyl)pyrimidin-4-amine derivatives” (Bioorg Med Chem, 2021)
